Laboratory results reported in ChEMBL document CHEMBL3632459, “Synthesis and evaluation of aporphine analogs containing C1 allyl isosteres at the h5-HT(2A) receptor” (Bioorg Med Chem Lett, 2015).

Key:
[1] = species on record: Homo sapiens; test: Selectivity ratio of Ke(app) for adrenergic alpha1A receptor (unknown origin) to Ke(app) for human 5-HT2A receptor
In short: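 Ratio of apparent Ke values from matched FLIPR calcium functional assays at human 5-HT2A and at α1A receptors. Compounds were screened at 10 μM. Ke was taken from the rightward EC50 shift of an 8-point half-log agonist curve (5-HT at 5-HT2A) with one antagonist concentration, Ke = [L]/(DR−1). Values are means of ≥2 triplicate experiments.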

[2] = molecular target: Sodium-dependent noradrenaline transporter (Homo sapiens) (UniProt P23975); test: Displacement of [3H]-Nisoxetine from recombinant human NET at 10 uM after […] by Microbeta scintillation counting analysis relative to control
[3] = molecular target: 5-hydroxytryptamine receptor 1A (Homo sapiens) (UniProt P08908); test: Displacement of [3H]-8-OH-DPAT from recombinant human 5-HT1A receptor at 10 uM after […] by Microbeta scintillation counting analysis relative to control
[4] = molecular target: D(2) dopamine receptor (Homo sapiens) (UniProt P14416); test: Displacement of [3H]-N-methylspiperone from recombinant human dopamine D2 receptor at 10 uM after […] by Microbeta scintillation counting analysis relative to control
[5] = molecular target: Muscarinic acetylcholine receptor M1 (Homo sapiens) (UniProt P11229); test: Displacement of [3H]-QNB from recombinant human muscarinic M1 receptor at 10 uM after […] by Microbeta scintillation counting analysis relative to control
[6] = molecular target: Alpha-1A adrenergic receptor (Homo sapiens) (UniProt P35348); test: Displacement of [3H]-Prazosin from recombinant human adrenergic alpha1A receptor at 10 uM after […] by Microbeta scintillation counting analysis relative to control
[7] = molecular target: Muscarinic acetylcholine receptor M2 (Homo sapiens) (UniProt P08172); test: Displacement of [3H]-QNB from recombinant human muscarinic M2 receptor at 10 uM after […] by Microbeta scintillation counting analysis relative to control
[8] = molecular target: 5-hydroxytryptamine receptor 5A (Homo sapiens) (UniProt P47898); test: Displacement of [3H]-LSD from recombinant human 5-HT5A receptor at 10 uM after […] by Microbeta scintillation counting analysis relative to control
Chain of 5-hydroxytryptamine receptor 5A (Homo sapiens) (P47898 whole entry): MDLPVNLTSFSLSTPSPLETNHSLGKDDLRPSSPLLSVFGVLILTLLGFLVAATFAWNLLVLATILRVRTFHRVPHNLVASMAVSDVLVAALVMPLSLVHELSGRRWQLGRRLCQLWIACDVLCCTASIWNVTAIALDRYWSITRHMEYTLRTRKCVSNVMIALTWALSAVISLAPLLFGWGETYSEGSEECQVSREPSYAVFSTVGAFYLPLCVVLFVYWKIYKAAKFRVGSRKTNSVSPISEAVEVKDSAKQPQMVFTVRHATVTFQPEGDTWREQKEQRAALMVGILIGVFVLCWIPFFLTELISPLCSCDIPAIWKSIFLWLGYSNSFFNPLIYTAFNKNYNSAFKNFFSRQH

[9] = molecular target: Histamine H4 receptor (Homo sapiens) (UniProt Q9H3N8); test: Displacement of [3H]-Histamine from recombinant human histamine H4 receptor at 10 uM after […] by Microbeta scintillation counting analysis relative to control
[10] = molecular target: Muscarinic acetylcholine receptor M3 (Homo sapiens) (UniProt P20309); test: Displacement of [3H]-QNB from recombinant human muscarinic M3 receptor at 10 uM after […] by Microbeta scintillation counting analysis relative to control
Chain of Muscarinic acetylcholine receptor M3 (Homo sapiens) (P20309 whole entry, looked up): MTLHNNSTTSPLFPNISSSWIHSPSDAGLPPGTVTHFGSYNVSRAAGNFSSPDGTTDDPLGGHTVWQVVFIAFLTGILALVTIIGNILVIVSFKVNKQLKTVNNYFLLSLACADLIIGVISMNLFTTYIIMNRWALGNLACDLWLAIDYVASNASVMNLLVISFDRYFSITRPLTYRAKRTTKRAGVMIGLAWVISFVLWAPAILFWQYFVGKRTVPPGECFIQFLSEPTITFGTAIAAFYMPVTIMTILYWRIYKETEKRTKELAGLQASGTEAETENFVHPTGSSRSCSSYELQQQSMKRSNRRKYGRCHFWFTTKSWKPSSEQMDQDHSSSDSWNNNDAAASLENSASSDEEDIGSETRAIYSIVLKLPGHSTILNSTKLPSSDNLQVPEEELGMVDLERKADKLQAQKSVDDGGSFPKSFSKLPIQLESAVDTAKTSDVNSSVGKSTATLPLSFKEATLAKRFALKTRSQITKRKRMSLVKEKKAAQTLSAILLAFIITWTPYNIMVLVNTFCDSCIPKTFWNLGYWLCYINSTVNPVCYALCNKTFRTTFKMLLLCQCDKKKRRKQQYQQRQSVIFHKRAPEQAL

[11] = molecular target: Histamine H1 receptor (Homo sapiens) (UniProt P35367); test: Displacement of [3H]-Pyrilamine from recombinant human histamine H1 receptor at 10 uM after […] by Microbeta scintillation counting analysis relative to control
[12] = molecular target: Histamine H2 receptor (Homo sapiens, UniProt P25021); test: Displacement of [3H]-Tiotidine from recombinant human histamine H2 receptor after […] by Microbeta scintillation counting analysis
[13] = molecular target: Mu-type opioid receptor (Homo sapiens) (UniProt P35372); test: Displacement of [3H]-DAMGO from recombinant human mu opioid receptor at 10 uM after […] by Microbeta scintillation counting analysis relative to control
Chain of Mu-type opioid receptor (Homo sapiens) (P35372 whole entry): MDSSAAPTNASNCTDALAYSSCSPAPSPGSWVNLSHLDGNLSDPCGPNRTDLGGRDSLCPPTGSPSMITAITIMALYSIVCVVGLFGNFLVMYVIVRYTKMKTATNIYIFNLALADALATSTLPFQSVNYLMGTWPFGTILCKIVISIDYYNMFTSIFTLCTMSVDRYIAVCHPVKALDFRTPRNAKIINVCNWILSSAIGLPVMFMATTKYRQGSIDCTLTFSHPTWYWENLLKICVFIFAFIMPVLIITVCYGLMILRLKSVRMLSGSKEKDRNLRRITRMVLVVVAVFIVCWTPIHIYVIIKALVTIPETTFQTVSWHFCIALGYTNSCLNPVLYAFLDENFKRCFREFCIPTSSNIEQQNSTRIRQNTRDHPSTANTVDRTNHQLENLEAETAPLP

[14] = molecular target: Translocator protein (Homo sapiens, UniProt P30536); test: Displacement of [3H]-PK11195 from recombinant human PBR after […] by Microbeta scintillation counting analysis
[15] = molecular target: Muscarinic acetylcholine receptor M4 (Homo sapiens) (UniProt P08173); test: Displacement of [3H]-QNB from recombinant human muscarinic M4 receptor at 10 uM after […] by Microbeta scintillation counting analysis relative to control
[16] = molecular target: Alpha-2C adrenergic receptor (Homo sapiens, UniProt P18825); test: Displacement of [3H]-Clonidine from recombinant human adrenergic alpha2C receptor after […] by Microbeta scintillation counting analysis
Chain of Alpha-2C adrenergic receptor (P18825 whole entry): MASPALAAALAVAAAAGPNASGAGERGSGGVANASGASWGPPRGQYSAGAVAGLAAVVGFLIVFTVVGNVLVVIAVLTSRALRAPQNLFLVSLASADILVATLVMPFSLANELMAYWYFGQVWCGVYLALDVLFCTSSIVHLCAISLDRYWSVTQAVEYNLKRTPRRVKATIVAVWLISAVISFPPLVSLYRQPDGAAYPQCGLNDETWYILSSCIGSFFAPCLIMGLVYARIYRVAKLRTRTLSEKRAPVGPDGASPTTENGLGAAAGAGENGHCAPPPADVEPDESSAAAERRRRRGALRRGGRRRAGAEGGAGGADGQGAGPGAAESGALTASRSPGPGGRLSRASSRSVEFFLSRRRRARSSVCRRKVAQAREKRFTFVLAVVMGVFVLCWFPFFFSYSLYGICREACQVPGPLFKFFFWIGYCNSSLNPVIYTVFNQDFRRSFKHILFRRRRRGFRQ

[17] = molecular target: Alpha-1D adrenergic receptor (Homo sapiens) (UniProt P25100); test: Inhibition of recombinant human adrenergic alpha1D receptor at 10 uM after […] by Microbeta scintillation counting analysis relative to control
[18] = molecular target: D(4) dopamine receptor (Homo sapiens) (UniProt P21917); test: Displacement of [3H]-N-methylspiperone from recombinant human dopamine D4 receptor at 10 uM after […] by Microbeta scintillation counting analysis relative to control
[19] = molecular target: 5-hydroxytryptamine receptor 1B (Homo sapiens, UniProt P28222); test: Displacement of [3H]-[…] from recombinant human 5-HT1B receptor after […] by Microbeta scintillation counting analysis
[20] = species on record: Rattus norvegicus; test: Displacement of [3H]-Flunitrazepam from rat brain Benzodiazepine receptor at 10 uM after […] by Microbeta scintillation counting analysis relative to control
[21] = molecular target: Beta-2 adrenergic receptor (Homo sapiens) (UniProt P07550); test: Displacement of [3H]-Iodopindolol from recombinant human adrenergic beta2 receptor at 10 uM after […] by Microbeta scintillation counting analysis relative to control
[22] = molecular target: 5-hydroxytryptamine receptor 3A (Homo sapiens, UniProt P46098); test: Displacement of [3H]-LY278584 from recombinant human 5-HT3 receptor after […] by Microbeta scintillation counting analysis
Chain of 5-hydroxytryptamine receptor 3A (P46098 whole entry): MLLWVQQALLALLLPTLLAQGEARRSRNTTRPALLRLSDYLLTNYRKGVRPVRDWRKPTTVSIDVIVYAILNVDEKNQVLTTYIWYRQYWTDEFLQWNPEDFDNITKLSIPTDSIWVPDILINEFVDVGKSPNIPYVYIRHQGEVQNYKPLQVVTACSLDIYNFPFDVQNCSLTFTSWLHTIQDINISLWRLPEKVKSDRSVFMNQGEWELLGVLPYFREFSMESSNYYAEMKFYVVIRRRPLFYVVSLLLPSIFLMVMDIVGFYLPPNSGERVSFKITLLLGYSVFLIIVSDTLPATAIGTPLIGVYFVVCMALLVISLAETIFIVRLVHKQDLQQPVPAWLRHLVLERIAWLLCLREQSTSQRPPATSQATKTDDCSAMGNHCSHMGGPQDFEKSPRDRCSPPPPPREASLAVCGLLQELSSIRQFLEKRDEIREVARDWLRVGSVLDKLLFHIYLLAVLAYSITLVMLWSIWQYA

[23] = molecular target: 5-hydroxytryptamine receptor 2B (Homo sapiens, UniProt P41595); test: Displacement of [3H]-LSD from recombinant human 5-HT2B receptor after […] by Microbeta scintillation counting analysis
[24] = molecular target: Alpha-1B adrenergic receptor (Homo sapiens) (UniProt P35368); test: Displacement of [3H]-Prazosin from recombinant human adrenergic alpha1B receptor at 10 uM after […] by Microbeta scintillation counting analysis relative to control
[25] = molecular target: D(3) dopamine receptor (Homo sapiens, UniProt P35462); test: Displacement of [3H]-N-methylspiperone from recombinant human dopamine D3 receptor after […] by Microbeta scintillation counting analysis
[26] = molecular target: Histamine H3 receptor (Homo sapiens) (UniProt Q9Y5N1); test: Displacement of [3H]-alpha-methylhistamine from recombinant human histamine H3 receptor at 10 uM after […] by Microbeta scintillation counting analysis relative to control
Chain of Histamine H3 receptor (Homo sapiens) (Q9Y5N1 whole entry): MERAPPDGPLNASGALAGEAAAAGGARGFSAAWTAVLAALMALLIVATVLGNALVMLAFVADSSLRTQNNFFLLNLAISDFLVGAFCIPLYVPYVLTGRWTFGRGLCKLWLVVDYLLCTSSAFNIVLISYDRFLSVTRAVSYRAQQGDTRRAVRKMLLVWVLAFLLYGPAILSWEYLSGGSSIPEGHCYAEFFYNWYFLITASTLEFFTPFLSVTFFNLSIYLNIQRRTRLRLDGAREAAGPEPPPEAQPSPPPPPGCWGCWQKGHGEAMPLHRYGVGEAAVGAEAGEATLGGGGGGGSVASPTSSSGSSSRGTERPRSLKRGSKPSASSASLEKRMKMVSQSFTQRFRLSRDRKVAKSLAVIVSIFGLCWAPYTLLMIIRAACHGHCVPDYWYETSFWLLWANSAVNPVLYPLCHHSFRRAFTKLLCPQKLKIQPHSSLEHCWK

[27] = molecular target: D(1A) dopamine receptor (Homo sapiens, UniProt P21728); test: Displacement of [3H]-[…] from recombinant human dopamine D1 receptor after […] by Microbeta scintillation counting analysis
Chain of D(1A) dopamine receptor (P21728 whole entry): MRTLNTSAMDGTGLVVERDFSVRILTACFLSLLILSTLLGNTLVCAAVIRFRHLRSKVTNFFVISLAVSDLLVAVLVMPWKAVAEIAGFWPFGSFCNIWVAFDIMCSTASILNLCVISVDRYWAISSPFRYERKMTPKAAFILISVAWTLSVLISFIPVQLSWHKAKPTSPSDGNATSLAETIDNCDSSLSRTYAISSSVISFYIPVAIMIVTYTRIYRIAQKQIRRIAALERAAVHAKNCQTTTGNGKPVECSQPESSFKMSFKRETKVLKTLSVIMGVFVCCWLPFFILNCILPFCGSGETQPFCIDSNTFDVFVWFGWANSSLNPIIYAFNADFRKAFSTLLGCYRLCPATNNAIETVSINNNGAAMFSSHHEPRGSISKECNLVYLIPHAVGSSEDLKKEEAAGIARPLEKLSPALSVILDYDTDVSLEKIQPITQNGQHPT

[28] = molecular target: D(1B) dopamine receptor (Homo sapiens) (UniProt P21918); test: Displacement of [3H]-[…] from recombinant human dopamine D5 receptor at 10 uM after […] by Microbeta scintillation counting analysis relative to control
[29] = molecular target: Sodium-dependent serotonin transporter (Homo sapiens) (UniProt P31645); test: Displacement of [3H]-Citalopram from recombinant human SERT at 10 uM after […] by Microbeta scintillation counting analysis relative to control
[30] = molecular target: 5-hydroxytryptamine receptor 7 (Homo sapiens, UniProt P34969); test: Displacement of [3H]-LSD from recombinant human 5-HT7 receptor after […] by Microbeta scintillation counting analysis
Chain of 5-hydroxytryptamine receptor 7 (P34969 whole entry): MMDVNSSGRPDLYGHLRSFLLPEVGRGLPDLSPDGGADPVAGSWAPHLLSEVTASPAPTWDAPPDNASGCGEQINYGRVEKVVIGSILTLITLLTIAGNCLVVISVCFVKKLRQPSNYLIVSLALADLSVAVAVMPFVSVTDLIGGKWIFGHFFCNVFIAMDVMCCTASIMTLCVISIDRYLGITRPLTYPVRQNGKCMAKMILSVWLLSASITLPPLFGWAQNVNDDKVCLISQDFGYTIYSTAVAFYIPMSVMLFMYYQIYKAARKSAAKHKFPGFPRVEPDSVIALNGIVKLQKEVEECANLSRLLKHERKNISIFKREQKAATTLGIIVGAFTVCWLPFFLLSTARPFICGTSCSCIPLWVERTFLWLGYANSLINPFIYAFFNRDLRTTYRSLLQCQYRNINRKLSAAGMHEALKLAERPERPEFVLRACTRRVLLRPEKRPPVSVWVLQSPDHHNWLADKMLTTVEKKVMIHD

[31] = molecular target: Beta-3 adrenergic receptor (Homo sapiens) (UniProt P13945); test: Displacement of [3H]-Iodopindolol from recombinant human adrenergic beta3 receptor at 10 uM after […] by Microbeta scintillation counting analysis relative to control
Chain of Beta-3 adrenergic receptor (Homo sapiens) (P13945 whole entry, looked up): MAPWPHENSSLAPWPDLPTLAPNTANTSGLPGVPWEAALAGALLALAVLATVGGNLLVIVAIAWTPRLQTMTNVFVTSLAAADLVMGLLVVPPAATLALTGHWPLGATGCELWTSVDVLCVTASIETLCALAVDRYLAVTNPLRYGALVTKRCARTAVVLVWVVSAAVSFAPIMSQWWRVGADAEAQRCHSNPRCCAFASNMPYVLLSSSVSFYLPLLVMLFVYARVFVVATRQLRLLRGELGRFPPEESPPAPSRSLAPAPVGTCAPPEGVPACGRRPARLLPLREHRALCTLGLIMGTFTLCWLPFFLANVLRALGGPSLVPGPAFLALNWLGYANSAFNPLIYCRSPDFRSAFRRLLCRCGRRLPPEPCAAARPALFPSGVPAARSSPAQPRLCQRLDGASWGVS

[32] = molecular target: Kappa-type opioid receptor (Homo sapiens) (UniProt P41145); test: Displacement of [3H]-U69593 from recombinant human kappa opioid receptor at 10 uM after […] by Microbeta scintillation counting analysis relative to control
[33] = molecular target: Sigma 2 receptor; test: Displacement of [3H]-DTG from recombinant human sigma-2 receptor after […] by Microbeta scintillation counting analysis
[34] = molecular target: 5-hydroxytryptamine receptor 1D (Homo sapiens, UniProt P28221); test: Displacement of [3H]-[…] from recombinant human 5-HT1D receptor after […] by Microbeta scintillation counting analysis
Chain of 5-hydroxytryptamine receptor 1D (P28221 whole entry): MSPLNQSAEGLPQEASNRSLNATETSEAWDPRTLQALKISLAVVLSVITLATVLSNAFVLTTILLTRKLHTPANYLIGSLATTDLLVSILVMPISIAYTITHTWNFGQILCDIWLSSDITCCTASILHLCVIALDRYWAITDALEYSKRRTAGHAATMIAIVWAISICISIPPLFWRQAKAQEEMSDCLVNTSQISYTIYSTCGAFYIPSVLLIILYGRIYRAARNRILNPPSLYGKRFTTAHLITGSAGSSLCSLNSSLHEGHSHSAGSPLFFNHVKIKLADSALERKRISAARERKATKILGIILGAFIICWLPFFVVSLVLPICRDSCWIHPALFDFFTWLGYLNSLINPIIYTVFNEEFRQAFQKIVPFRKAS

[35] = molecular target: Muscarinic acetylcholine receptor M5 (Homo sapiens, UniProt P08912); test: Displacement of [3H]-Tiotidine from recombinant human muscarinic M5 receptor after […] by Microbeta scintillation counting analysis
[36] = molecular target: Beta-1 adrenergic receptor (Homo sapiens) (UniProt P08588); test: Displacement of [3H]-Iodopindolol from recombinant human adrenergic beta1 receptor at 10 uM after […] by Microbeta scintillation counting analysis relative to control
Chain of Beta-1 adrenergic receptor (Homo sapiens) (P08588 whole entry, looked up): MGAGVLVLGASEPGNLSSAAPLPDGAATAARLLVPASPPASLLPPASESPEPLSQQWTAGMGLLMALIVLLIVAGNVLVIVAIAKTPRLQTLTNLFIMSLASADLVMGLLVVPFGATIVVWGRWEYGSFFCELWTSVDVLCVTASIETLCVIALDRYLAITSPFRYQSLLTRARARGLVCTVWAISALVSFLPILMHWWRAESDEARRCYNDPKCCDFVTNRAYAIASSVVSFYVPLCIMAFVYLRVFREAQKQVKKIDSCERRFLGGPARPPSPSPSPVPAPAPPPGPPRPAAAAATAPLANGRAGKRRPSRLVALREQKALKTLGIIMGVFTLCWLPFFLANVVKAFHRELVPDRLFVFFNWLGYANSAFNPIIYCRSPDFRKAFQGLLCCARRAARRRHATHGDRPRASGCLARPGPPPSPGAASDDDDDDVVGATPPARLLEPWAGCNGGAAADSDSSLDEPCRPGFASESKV

[37] = molecular target: GABA-A receptor; agonist GABA site (Homo sapiens) (UniProt P14867+P47870+P28472+P48169+P34903+P18505+P47869+P31644+Q16445); test: Displacement of [3H]-Muscimol from recombinant human GABAA receptor at 10 uM after […] by Microbeta scintillation counting analysis relative to control; type: protein-complex assay
[38] = molecular target: 5-hydroxytryptamine receptor 1E (Homo sapiens, UniProt P28566); test: Displacement of [3H]-5-HT from recombinant human 5-HT1E receptor after […] by Microbeta scintillation counting analysis
[39] = molecular target: Alpha-2B adrenergic receptor (Homo sapiens, UniProt P18089); test: Displacement of [3H]-Clonidine from recombinant human adrenergic alpha2B receptor after […] by Microbeta scintillation counting analysis
[40] = molecular target: Delta-type opioid receptor (Homo sapiens) (UniProt P41143); test: Displacement of [3H]-DADLE from recombinant human delta opioid receptor at 10 uM after […] by Microbeta scintillation counting analysis relative to control

COc1cc2c3c(c1OCCOC(C)=O)-c1cc4c(cc1CC3N(C)CC2)OCO4 (stereo unspecified)
Ratio Ke [1]: 0.3

COc1cc2c3c(c1OCc1ccc(Br)cc1)-c1cc4c(cc1CC3N(C)CC2)OCO4 (stereo unspecified)
inhibition [2]: < 50% | inhibition [3]: < 50% | inhibition [4]: < 50% | inhibition [5]: < 50% | inhibition [6]: < 50% | inhibition [7]: < 50% | inhibition [8]: < 50% | inhibition [9]: < 50% | inhibition [10]: < 50% | inhibition [11]: < 50% | Ki [12]: > 0.9 µM | inhibition [13]: < 50% | Ki [14]: > 0.9 µM | inhibition [15]: < 50% | Ki [16]: > 0.9 µM | inhibition [17]: < 50% | inhibition [18]: < 50% | Ki [19]: > 0.9 µM | inhibition [20]: < 50% | inhibition [21]: < 50% | Ki [22]: > 0.9 µM | Ki [23]: > 0.9 µM | Ratio Ke [1]: > 1090 | inhibition [24]: < 50% | Ki [25]: > 0.9 µM | inhibition [26]: < 50% | Ki [27]: > 0.9 µM | inhibition [28]: < 50% | inhibition [29]: < 50% | Ki [30]: > 0.9 µM | inhibition [31]: < 50% | inhibition [32]: < 50% | Ki [33]: > 0.3 µM | Ki [34]: > 0.9 µM | Ki [35]: > 0.9 µM | inhibition [36]: < 50% | inhibition [37]: < 50% | Ki [38]: > 0.9 µM | Ki [39]: > 0.9 µM | inhibition [40]: < 50%
